Bioassay records from PubChem.
An excerpt weighted towards active compounds, which were near 3.9% of everything screened.
TAAR1 antagonist – human TAAR1 antagonists, primary screen, Fluo-8 calcium fluorescence, CHO RD-HGA16 cells; Trace amine-associated receptor 1 (Homo sapiens), Q96RJ0; antagonist; inhibition, % at 3 µM; hit rate 1.5% among 360,000;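 active = inhibition above a per-plate cutoff, the mean inhibition of test compounds on that plate plus 3 SD, cut at about 49% in these data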;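 note: 0% = DMSO plus EC80 beta-PEA response and 100% = DMSO alone without agonist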
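Test system: RD-HGA16 CHO cells with stable hTAAR1 and Gα16 / Probe or stimulus: EC80 β-phenethylamine stimulus / Times: seeding 17-24 h prior, 75-min 37 °C, 30-min RT dye loading / Detection: Fluo-8 calcium-sensitive fluorescence / Read-out basis: % inhibition scaled between DMSO and EC80 PEA controls / Repeats: singlicate, one well per test compound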
CRFBP-R2 block – antagonists of CRF-BP/CRF-R2 complex, primary screen, cell-based, HEK293, calcium dye fluorescence, uHTS. CRF-induced calcium fluorescence. inhibition, % at 11.8 µM. hit rate 0.59% among 350,000;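 active = inhibition of the ligand-induced calcium signal above about 50% at the single tested concentration, limit read from the data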
TMEM16A act – TMEM16A chloride channel activators or potentiators, primary screen, cell-based, HTS; HEK293 TMEM16A/YFP-H148Q/I152L, iodide quench fluorescence; hits give low values; Anoctamin-1 (Mus musculus), Q8BHY3; AID 623877, 2012; B-score at 10 µM; hit rate 0.3% among 340,000;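 active = fluorescence-ratio B-score plate-corrected deviation score at least 3 library SD below zero, with starting fluorescence score within 5 deviations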;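 note: channel opened by trigger with iodide after compound preincubation; score built on the fluorescence ratio of max minus min over baseline; more negative score means more quench and so TMEM16A activation or potentiation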
ANO1 block – TMEM16A chloride channel inhibitors, primary screen, cell-based, HTS. Anoctamin-1 (Mus musculus), Q8BHY3. HEK293 TMEM16A/YFP iodide influx fluorescence, ionomycin. normalized B-score (activity score, 25-100; higher = stronger inhibition) at 10 µM. hit rate 1.2% among 310,000;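 active = ratio plate-corrected score three or more library SD toward inhibition, starting fluorescence score within five deviations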;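 note: score derived from kinetic fluorescence span divided by baseline fluorescence per well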
CRFR2-BP ag – agonists of CRF-BP/CRF-R2 complex, primary screen, cell-based, HEK293, calcium dye fluorescence, uHTS | calcium dye fluorescence (FLIPR); percent of saturating CRF peptide response | activation, % at 13.2 µM | hit rate 0.46% among 350,000;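 active = activation of at least 50%, plus an integration ratio under a set limit after plate pattern correction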;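 note: plate controls were neutral control wells without compound for no effect and CRF at EC100 for full effect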
TAAR1 agonist – human TAAR1 agonists, primary screen, Fluo-8 calcium fluorescence, CHO RD-HGA16 cells; Trace amine-associated receptor 1 (Homo sapiens), Q96RJ0; vehicle wells 0%, saturating PEA agonist 100%; activation, % at 3 µM; hit rate 0.99% among 360,000; AID 624467, 2012;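 active = activation above the mean activation of all test compounds in the run plus 3 SD, cut at about 38% in these data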
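Benchmarks: low control DMSO, high control PEA (EC100); System: CHO RD-HGA16 cells carrying human TAAR1 plus Gα16; Detection: Fluo-8 fluorescence, 5 s baseline then 140 s kinetic read; Schedule: 17-24 h plating, Fluo-8 75 min 37 °C, 30 min RT; Read-out basis: % activation from peak over basal fluorescence ratio, DMSO-to-PEA scaled.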
* hit, by the source's call; i = inactive; nt = no result given.

SMILES	TAAR1 antagonist	CRFBP-R2 block	TMEM16A act	ANO1 block	CRFR2-BP ag	TAAR1 agonist
COc1ccc(/C=C2\OC(=S)N(C)C2=O)cc1	-3	1	i	i	-2	2
Cc1ccccc1Nc1nc(N)nc(COC(=O)c2cccc(S(=O)(=O)NCc3ccccc3)c2)n1	55*	-21	i	i	1	28
C=CC[C@@H](CC(=O)N[C@@H](CO)Cc1ccccc1)C(=O)N[C@H](COC(=O)[C@H](CC=C)CC(=O)OC(C)(C)C)Cc1c[nH]c2ccccc12	52*	3	i	nt	-1	13
Cc1ccc(C2=C(O)c3ccccc3C(=O)C2=O)cc1	5	-12	i	i	-1	0
COc1ccccc1NCc1nnc(-c2ccccc2)o1	0	1	i	i	0	-1
COc1cccc(C2(c3cccc(OC)c3)CC2C(=O)Nc2ccccc2Cl)c1 (configuration not stated)	0	77*	i	i	-1	1
C=CCSc1nnc(C)c(/C=C/Nc2ccc(Cl)cc2)n1	34	-196	i	i	114*	25
CC(=O)c1ccc(NC(=O)Nc2ccc3c(c2)N(C)C(=O)CS3)cc1	76*	6	i	i	4	44*
Cc1ccc(S(=O)(=O)/N=C2\C=C(Nc3cccc(C(=O)O)c3)C(=O)c3ccccc32)cc1	1	38	i	25*	-3	1
COc1cccc(CC(=O)Nc2nc(-c3ccc(F)c(F)c3)cs2)c1	52*	12	i	i	2	4
CCO[C@@H]1OC(C(=O)N2CCCCCCC2)=C[C@H](C2CCCCC2)[C@H]1CCCO	7	2	i	i	5	3
COc1ccc(-c2nc(N3CCCCCC3)sc2C(=O)c2ccccc2)cc1	80*	-7	i	i	3	42*
NC(=O)NOCc1ccc(Cl)cc1Cl	-18	3	i	i	-2	0
Cc1cccc(CN2CCc3c(OCC(=O)N4CCCc5ccccc54)cccc3C2=O)c1	47	2	i	i	0	9
Cc1cc(C)cc(OCC(=O)Nc2cccc(S(=O)(=O)NC3=NCCC3)c2)c1	-12	-3	i	nt	-2	5
COc1cccc(C(=O)NC(=S)N2CCN(c3ccc(C(F)(F)F)cc3[N+](=O)[O-])CC2)c1	-3	-24	i	i	0	5
CCOc1ccc(CNc2ccc(S(N)(=O)=O)cc2)cc1	-6	32	-5.1*	i	1	12
COC(=O)Cn1c(O)c(N=NC(=O)CNC(=O)c2ccncc2)c2ccccc21	-22	-5	i	i	2	2
OC(CNCC1CCCO1)Cn1c2ccc(Cl)cc2c2cc(Cl)ccc21 (configuration not stated)	30	-24	i	i	-2	19
Fc1cccc(CCN2CCNC[C@@H]2CC2CCCCC2)c1	7	-5	i	nt	1	39*
CCn1c(N2CCN(S(=O)(=O)c3ccc(OC)cc3)CC2)nc2ccccc21	49*	-8	i	i	-1	34
O=C(C[C@@H]1C/C=C\C[C@@H](Cc2ccc(F)cc2)C(=O)OC[C@@H]2CCCN2C1=O)NCCO	-7	-7	nt	nt	1	0
N=C1/C(=C/c2ccc(-c3cccc(C(=O)O)c3)o2)C(=O)N=C2SC=C(c3ccccc3)N12	71*	-5	i	i	18	15
N#Cc1c(C(F)(F)F)cc(-c2ccccc2Cl)[nH]c1=O	-40	29	i	100*	0	0
COc1ccc(CN2C(=O)NC(C)(c3ccc(C)cc3)C2=O)cc1F (configuration not stated)	-6	1	i	i	-1	6
SMILES	TAAR1 antagonist	CRFBP-R2 block	TMEM16A act	ANO1 block	CRFR2-BP ag	TAAR1 agonist
COC(=O)c1ccc(Cn2cc(Cl)cn2)o1	-52	6	i	i	-1	1
CCCOc1cccc(-c2cc(C(=O)N/N=C/c3cccnc3)c3ccccc3n2)c1	54*	-7	i	25*	2	4
CN1CCC(C)(C(=O)Nc2cccc(Oc3ccccc3)c2)C1 (configuration not stated)	-17	nt	nt	nt	nt	3
O=C(N/N=C/c1c[nH]c2ccccc12)c1cccc([N+](=O)[O-])c1	0	-14	i	i	-1	2
COc1ccc(C(=O)N/C(=C\c2cn(S(=O)(=O)N(C)C)c3ccccc23)C(=O)N2CCN(C)CC2)cc1OC	1	3	nt	nt	-1	2
COc1ccc(/C=C2\SC(=Nc3ccccc3)NC2=O)cc1	nt	nt	nt	i	nt	nt
COCOCCn1cc(CN2CCS(=O)(=O)N(Cc3ccc(-c4ccc(Cl)nc4)cc3)C(CC(C)C)C2=O)nn1 (configuration not stated)	49*	-2	nt	nt	-1	12
Cc1ccc(-c2csc(NC(=O)C3=NN(c4ccccc4)C(=O)CC3)n2)cc1	52*	-7	i	i	1	12
Cc1cc2c(cc1S(=O)(=O)N1CC(C)CC(C)C1)OCC(=O)N2 (configuration not stated)	7	23	i	i	-2	1
Cc1ccc(C(=O)NCCSc2ccc(Cl)cc2)cc1S(=O)(=O)Nc1ccccc1	44	-8	i	100*	-1	6
CCOc1ccc(NC(=O)CN(C)C(=O)c2cn(-c3ccc(C)cc3)nc2-c2cccc(OC)c2)cc1OCC	64*	-16	i	nt	-2	9
O=C(Nc1ccc(S(=O)(=O)Nc2ncccn2)cc1)c1ccccc1NS(=O)(=O)c1ccc(F)cc1	-4	-5	i	i	0	2
CN1CC(=O)N(CC(=O)N2CCC(Cc3ccccc3)CC2)C1=O	-14	100*	i	i	0	0
